Results as given in ChEMBL document CHEMBL4130378, “Discovery of pentacyclic triterpene 3β-ester derivatives as a new class of cholesterol ester transfer protein inhibitors” (Eur J Med Chem, 2017).
Each block holds one compound with its values, some of them ahead of it.

Key:
[1] = target: T1, Cholesteryl ester transfer protein (Homo sapiens, UniProt P11597); test: Inhibition of recombinant human CETP after 3 hrs using fluorescent cholesteryl containing HDL after 3 hrs by fluorescence assay
T1 sequence (P11597 whole entry): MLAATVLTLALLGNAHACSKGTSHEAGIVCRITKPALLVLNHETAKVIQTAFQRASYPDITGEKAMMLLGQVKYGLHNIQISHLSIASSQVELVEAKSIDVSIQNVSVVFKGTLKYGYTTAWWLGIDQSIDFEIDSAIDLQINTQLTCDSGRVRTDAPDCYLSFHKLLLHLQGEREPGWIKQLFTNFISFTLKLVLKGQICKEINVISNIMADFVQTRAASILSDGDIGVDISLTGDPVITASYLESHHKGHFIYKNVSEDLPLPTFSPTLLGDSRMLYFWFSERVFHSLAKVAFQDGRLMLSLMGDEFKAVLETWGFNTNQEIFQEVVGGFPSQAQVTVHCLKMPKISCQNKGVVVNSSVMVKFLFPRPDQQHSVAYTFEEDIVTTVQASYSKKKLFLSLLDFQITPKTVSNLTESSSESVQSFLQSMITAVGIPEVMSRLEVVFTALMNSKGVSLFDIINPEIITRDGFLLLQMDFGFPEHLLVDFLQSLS

[2] = Octanol-water partition coefficient, log P of the compound at pH 7.4 by HPLC based shake flask method; assay type: physicochemical
Mus musculus [3] = test: Hypolipidemic activity in transgenic ap2-CETPTg mouse model assessed as reduction in plasma LDL cholesterol levels at 30 mg/kg, po qd for 14 days measured 2 hrs post dose on day 14 by automated lipid analyzer relative to control; assay type: functional; design: scale not given: the % may be the effect or the level left
Procedure, shortened: (§1)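 ap2-CETPTg mice, which express human CETP in adipose tissue. Oral 30 mg/kg once daily for two weeks in DMSO/cremophor/saline 3:4:93. Retro-orbital blood drawn 2 h after the day-14 dose. HDL-C, LDL-C, TG and TC measured on an automated lipid analyzer, mean ± SD (n ≥ 6), versus control group.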

Cavia porcellus [4] = test: Antihyperlipidemic activity in high-fat fed guinea pig model assessed as increase in plasma HDL cholesterol level at 30 mg/kg administered via oral gavage as qd for 14 days measured 2 hrs post dose on day 14 relative to control; assay type: functional
Procedure, shortened: (§2)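 Male guinea pigs, 12 weeks old, fed a high-fat diet (2.5% coconut oil, 0.25% cholesterol) for two weeks. Gavage at 30 mg/kg once daily for two weeks while the diet continued. Plasma taken retro-orbitally 2 h after the day-14 dose. HDL-C, LDL-C, TG and TC reported as mean ± SD (n ≥ 6) versus the untreated high-fat model group.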

Cavia porcellus [5] = test: Hypolipidemic activity in high-fat fed guinea pig model assessed as reduction in plasma LDL cholesterol levels at 30 mg/kg administered via oral gavage as qd for 14 days measured 2 hrs post dose on day 14 relative to control; assay type: functional; design: scale not given: the % may be the effect or the level left; procedure, shortened: as §2
Mus musculus [6] = test: Induction of plasma triglyceride levels in transgenic ap2-CETPTg mouse model at 30 mg/kg, po qd for 14 days measured 2 hrs post dose on day 14 by automated lipid analyzer relative to control; assay type: ADME, organism-based; conditions: in vivo; procedure, shortened: as §1
Mus musculus [7] = test: Induction of plasma total cholesterol levels in transgenic ap2-CETPTg mouse model at 30 mg/kg, po qd for 14 days measured 2 hrs post dose on day 14 by automated lipid analyzer relative to control; assay type: ADME, organism-based; conditions: in vivo; procedure, shortened: as §1
[8] = target: T2, Pancreatic triacylglycerol lipase (Sus scrofa, UniProt P00591); test: Inhibition of porcine pancreatic lipase using 2,3-dimercaptopropan-1-ol tributyrate as substrate preincubated for 5 mins followed by substrate addition measured after 30 mins by colorimetric assay
T2 sequence (P00591 whole entry): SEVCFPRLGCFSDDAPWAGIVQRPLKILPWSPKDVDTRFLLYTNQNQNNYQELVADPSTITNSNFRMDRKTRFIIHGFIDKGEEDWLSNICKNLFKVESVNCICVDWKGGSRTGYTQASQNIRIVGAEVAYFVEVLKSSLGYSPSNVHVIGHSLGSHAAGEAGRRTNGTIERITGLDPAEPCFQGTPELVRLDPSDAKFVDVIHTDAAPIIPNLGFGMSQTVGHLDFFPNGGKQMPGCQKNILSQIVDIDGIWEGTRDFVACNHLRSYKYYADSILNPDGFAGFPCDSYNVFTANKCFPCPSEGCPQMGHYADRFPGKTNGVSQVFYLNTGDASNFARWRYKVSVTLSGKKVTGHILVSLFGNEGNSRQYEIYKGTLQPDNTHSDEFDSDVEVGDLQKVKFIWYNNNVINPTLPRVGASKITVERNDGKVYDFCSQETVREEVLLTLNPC

[9] = MRT (0 to 48 hrs) in normal fed guinea pig at 30 mg/kg administered via oral gavage by LC-MS/MS analysis; assay type: ADME, organism-based, Cavia porcellus; conditions: in vivo
[10] = MRT (0 to infinity) in normal fed guinea pig at 30 mg/kg administered via oral gavage by LC-MS/MS analysis; assay type: ADME, organism-based, Cavia porcellus; conditions: in vivo
[11] = AUC (0 to 48 hrs) in normal fed guinea pig at 30 mg/kg administered via oral gavage by LC-MS/MS analysis; assay type: ADME, organism-based, Cavia porcellus; design: time < 48 hr, dose 30 mg/kg, route oral; conditions: in vivo
[12] = AUC (0 to infinity) in normal fed guinea pig at 30 mg/kg administered via oral gavage by LC-MS/MS analysis; assay type: ADME, organism-based, Cavia porcellus; design: dose 30 mg/kg, route oral, time infinity; conditions: in vivo
[13] = Cmax in normal fed guinea pig at 30 mg/kg administered via oral gavage by LC-MS/MS analysis; assay type: ADME, organism-based, Cavia porcellus; design: dose 30 mg/kg, route oral; conditions: in vivo
[14] = Tmax in normal fed guinea pig at 30 mg/kg administered via oral gavage by LC-MS/MS analysis; assay type: ADME, organism-based, Cavia porcellus; conditions: in vivo
[15] = Terminal half life in normal fed guinea pig at 30 mg/kg administered via oral gavage by LC-MS/MS analysis; assay type: ADME, organism-based, Cavia porcellus; conditions: in vivo, read-out: beta t1/2 (converted)
Cavia porcellus [16] = test: Drug level in normal fed guinea pig treated with 3-beta-[(2-Carboxyphenyl)carbonyloxy]-olean-12-en-28-oic acid at 30 mg/kg administered via oral gavage by LC-MS/MS analysis; assay type: ADME, organism-based; conditions: in vivo

Compound: CC1(C)CC[C@]2(C(=O)OCC(=O)O)CC[C@]3(C)C(=CC[C@@H]4[C@@]5(C)CC[C@H](OC(=O)CCCC(=O)O)C(C)(C)[C@@H]5CC[C@]43C)[C@@H]2C1
IC50 ([1]; read-out: IC50): 38.9 µM

Compound: CC1(C)CC[C@]2(C(=O)O)CC[C@]3(C)C(=CC[C@@H]4[C@@]5(C)CC[C@H](OC(=O)CCCC(=O)O)C(C)(C)[C@@H]5CC[C@]43C)[C@@H]2C1
IC50 ([1]; read-out: IC50): 3.5 µM

Compound: COc1cc(F)c(C(C)C)cc1-c1ccc(C(F)(F)F)cc1CN1C(=O)O[C@H](c2cc(C(F)(F)F)cc(C(F)(F)F)c2)[C@@H]1C [ANACETRAPIB]
Activity (Mus musculus [3]): 40.4%
Activity (Cavia porcellus [4]): 82.2%
Activity (Cavia porcellus [5]): 30.2%
logD [2]: 0.73
Activity (Mus musculus [6]): 4.7%
Activity (Mus musculus [7]): 17.8%

Compound: CC1(C)CC[C@]2(C(=O)O)CC[C@]3(C)C(=CC[C@@H]4[C@@]5(C)CC[C@H](OC(=O)CCN6CCOCC6)C(C)(C)[C@@H]5CC[C@]43C)[C@@H]2C1
IC50 ([1]; read-out: IC50): 68.5 µM

Compound: CC(=O)O[C@H]1CC[C@]2(C)[C@H]3CC=C4[C@@H]5CC(C)(C)CC[C@]5(C(=O)O)CC[C@@]4(C)[C@]3(C)CC[C@H]2C1(C)C [ACETYL OLEANOLIC ACID]
IC50 [1]: Not Active

Next, values leading:

logD [2]: 1.05
Compound: CCOC(=O)N1c2ccc(C(F)(F)F)cc2[C@@H](N(Cc2cc(C(F)(F)F)cc(C(F)(F)F)c2)C(=O)OC)C[C@H]1CC [TORCETRAPIB]

IC50 ([1]; read-out: IC50): 46.6 µM
Compound: C[C@H]1[C@H](C)CC[C@]2(C(=O)O)CC[C@]3(C)C(=CC[C@@H]4[C@@]5(C)CC[C@H](O)C(C)(C)[C@@H]5CC[C@]43C)[C@H]12 [URSOLIC ACID]

IC50 ([1]; read-out: IC50): 4.3 µM
Compound: CC1(C)CC[C@]2(C(=O)O)CC[C@]3(C)C(=CC[C@@H]4[C@@]5(C)CC[C@H](OC(=O)CCC(=O)O)C(C)(C)[C@@H]5CC[C@]43C)[C@@H]2C1 [OLEANOLIC ACID 3-O-SUCCINATE]

IC50 [8]: 182 µM
MRT last [9]: 11.7 h
MRT inf [10]: 15 h
AUC(0-t) at 48 h [11]: 291 ng·h/mL
AUC(0-inf) [12]: 312 ng·h/mL
Cmax [13]: 52.2 ng/mL
Tmax [14]: 0.75 h
half-life [15]: 11.7 h
Drug metabolism (Cavia porcellus [16]): Metabolite_Detected
Compound: CC1(C)CC[C@]2(C(=O)O)CC[C@]3(C)C(=CC[C@@H]4[C@@]5(C)CC[C@H](O)C(C)(C)[C@@H]5CC[C@]43C)[C@@H]2C1 [OLEANOLIC_ACID]
